# Data from ChEMBL document CHEMBL4368863, “Evaluation of novel N'-(3-hydroxybenzoyl)-2-oxo-2H-chromene-3-carbohydrazide derivatives as potential HIV-1 integrase inhibitors” (Medchemcomm, 2019).
# Assays:
# [1] = Cytotoxicity against human HeLa cells assessed as cell viability at 25 uM after 48 hrs by resazurin dye-based fluorescence assay; settings: read-out: Activity
# How it was run: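 HeLa cells seeded at 6.7 × 10^4 per well in DMEM with 10% foetal bovine serum and penicillin/streptomycin/amphotericin B. Grown 24 h at 37 °C, 5% CO2, then exposed to compound at 25 μM final for 48 h. Resazurin added and fluorescence read (Ex 560/Em 590 nm) after 2–4 h more. Viability expressed as % of no-compound control wells.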
# [2] = biological target: Human immunodeficiency virus type 1 integrase (Human immunodeficiency virus 1, UniProt Q7ZJM1); assay: Inhibition of HIV1 subtype C recombinant integrase strand transfer activity preincubated for 45 mins with double-stranded biotinylated donor DNA followed by addition of double stranded FITC-labelled target DNA and measured after 60 mins relative to control
# Human immunodeficiency virus type 1 integrase, sequence (Q7ZJM1 whole entry): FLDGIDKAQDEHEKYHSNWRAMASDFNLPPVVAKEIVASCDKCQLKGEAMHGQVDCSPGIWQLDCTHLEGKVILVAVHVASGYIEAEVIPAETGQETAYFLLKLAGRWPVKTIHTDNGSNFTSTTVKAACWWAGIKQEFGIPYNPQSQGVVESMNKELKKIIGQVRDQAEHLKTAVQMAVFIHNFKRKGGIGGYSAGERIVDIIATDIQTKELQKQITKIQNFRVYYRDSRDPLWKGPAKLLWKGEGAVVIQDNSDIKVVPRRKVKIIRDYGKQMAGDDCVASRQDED
Structure (SMILES),IC50 [2],"viability at 48 h, 25 µM [1]"
COc1ccc(O)c(C(=O)NNC(=O)c2cc3cc(Br)ccc3oc2=O)c1,163 nM,> 70%
O=C(NNC(=O)c1cc2cc(Cl)ccc2oc1=O)c1cc(Cl)ccc1O,41 nM,> 70%
COc1cccc(C(=O)NNC(=O)c2cc3ccccc3oc2=O)c1O,,> 70%
COc1cccc(C(=O)NNC(=O)c2cc3cccc(OC)c3oc2=O)c1O,,> 70%
CCOc1cccc2cc(C(=O)NNC(=O)c3cccc(OC)c3O)c(=O)oc12,,> 70%
COc1cccc(C(=O)NNC(=O)c2cc3cc(Br)ccc3oc2=O)c1O,,> 70%
COc1ccc(O)c(C(=O)NNC(=O)c2cc3cc(Cl)ccc3oc2=O)c1,605 nM,> 70%
COc1cccc(C(=O)NNC(=O)c2cc3cc(Cl)ccc3oc2=O)c1O,,> 70%
O=C(NNC(=O)c1cc2cc(Br)ccc2oc1=O)c1cc(Cl)ccc1O,175 nM,> 70%

# Continued, in another order:
IC50 [2],Structure (SMILES),"viability at 48 h, 25 µM [1]"
5800 nM,COc1ccc(O)c(C(=O)NNC(=O)c2cc3ccccc3oc2=O)c1,> 70%
592 nM,CCOc1cccc2cc(C(=O)NNC(=O)c3cc(OC)ccc3O)c(=O)oc12,> 70%
13 nM,O=C(NNC(=O)c1cc2cc(Cl)ccc2oc1=O)c1ccccc1O,> 70%
70 nM,O=C(NNC(=O)c1cc2ccccc2oc1=O)c1ccccc1O,> 70%
104 nM,CCOc1cccc2cc(C(=O)NNC(=O)c3ccccc3O)c(=O)oc12,> 70%
23 nM,COc1cccc2cc(C(=O)NNC(=O)c3cc(Cl)ccc3O)c(=O)oc12,> 70%
31 nM,CCOc1cccc2cc(C(=O)NNC(=O)c3cc(Cl)ccc3O)c(=O)oc12,> 70%
14 nM,O=C(NNC(=O)c1cc2cc(Br)ccc2oc1=O)c1ccccc1O,> 70%
33 nM,O=C(NNC(=O)c1cc2ccccc2oc1=O)c1cc(Cl)ccc1O,> 70%
47 nM,COc1cccc2cc(C(=O)NNC(=O)c3ccccc3O)c(=O)oc12,> 70%
901 nM,COc1ccc(O)c(C(=O)NNC(=O)c2cc3cccc(OC)c3oc2=O)c1,> 70%
